This is a sample that favours compounds with a hit; in the whole collection about 2% have one here.
Myeloid diff MLP = compounds promoting myeloid differentiation | ER-HoxA9 myeloid progenitors, lysozyme-GFP differentiation, flow cytometry | calls only at 10 µM | hit rate 1% among 360,000 | AID 624256;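 active = normalized GFP-positive differentiation at or above the plate's own cutoff, the solvent-only control mean plus 3 SD; inconclusive = no clear call, values can overlap the other calls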;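 note: cells exposed to compound for four days before flow analysis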
GAA850 FXN act = frataxin GAA850 promoter activation. activation, % at 6 µM. HEK293 lucGAA850 FXN promoter luciferase reporter, 24 h; percent of 10 µM SAHA response. AID 540364. hit rate 0.56% among 360,000;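 active = activation above the average of all compounds screened plus 3 SD, cutoff fixed separately per campaign, cut at about 7.5% in these data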;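 note: 0% = DMSO wells and 100% = 10 µM SAHA wells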
NR2E3 ag-1 = agonists of human NR2E3 nuclear receptor; CHO-S Gal4-NCOR/VP16-NR2E3 two-hybrid, luciferase; hit rate 0.35% among 360,000; inhibition of corepressor binding, % at 3.98 µM;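 active = inhibition above the mean of all tested compounds plus 3 SD, cut at about 70% in these data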;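 note: 0% = DMSO with NR2E3 transfected cells and 100% = cells lacking NR2E3 construct; higher means lower luciferase signal from less NR2E3 corepressor binding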
Target sequence (Q9Y5X4 whole entry, looked up, the tested form may be a part): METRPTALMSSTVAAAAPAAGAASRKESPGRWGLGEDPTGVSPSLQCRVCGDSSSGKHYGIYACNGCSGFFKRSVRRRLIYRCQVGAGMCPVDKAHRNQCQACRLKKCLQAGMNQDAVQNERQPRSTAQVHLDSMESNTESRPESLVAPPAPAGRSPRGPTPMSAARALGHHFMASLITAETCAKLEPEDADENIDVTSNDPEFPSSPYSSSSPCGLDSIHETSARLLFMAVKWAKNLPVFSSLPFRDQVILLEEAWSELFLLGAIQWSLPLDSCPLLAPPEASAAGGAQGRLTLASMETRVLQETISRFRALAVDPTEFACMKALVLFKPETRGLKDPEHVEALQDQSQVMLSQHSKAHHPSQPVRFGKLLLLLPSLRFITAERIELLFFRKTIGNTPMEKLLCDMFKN
T cell modulator = modulates CD8 T cell binding to vesicles; 2C CD8+ T cell-vesicle binding, flow cytometry; active compounds read low; response (vesicle binding), % at 7 µM; hit rate 0.068% among 330,000;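 active = response, share of CD8 T cells binding vesicles, and their 90th percentile fluorescence all below set limits, cut at about 80% in these data, passing the limit was not always enough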;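 note: values below 100% mean blocked vesicle binding to the CD8+ T cells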
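Read-out – percent CD8+ FL2 mean versus row control · System – murine 2C transgenic CD8+ T lymphocytes · Times – 1.5 h cell–vesicle binding at 37 °C, then 20 min icy labelling · Control set – naked vesicles low, QL9 vesicles with vehicle high · Detection – cytometric PE anti-B7-1 and Alexa647 anti-CD8 signals after 1% paraformaldehyde fixation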
NR2E3 ag-2 = NR2E3 (human) agonism; inhibition of corepressor binding, % at 4.78 µM; GST-NR2E3/biotin-RetCOR TR-FRET, 1536-well; AID 2300; Q9Y5X4; hit rate 0.12% among 320,000;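 active = percent inhibition above the cutoff of mean plus 3 SD of all tested compounds, set per screening campaign, cut at about 20% in these data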;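 note: 0% = DMSO wells and 100% = biotin wells as full block of FRET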
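Test system: GST-NR2E3 and biotin-RetCOR proteins | Quantity: 1.35 nM GST-tagged NR2E3 final | Medium: Tris pH 7.5 | Also added: 7 nM biotin-RetCOR | Dosing: Compound at 4.8 µM, single dose | Timing: 5 h at 4 °C | Detection: Time-resolved FRET | Read-out basis: Percent inhibition | Benchmarks: Biotin wells as high control, 0.6% DMSO wells as low control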
* = called active by the depositor; i = inactive; ? = inconclusive; · = no result given; + = active, no number.

SMILES	Myeloid diff MLP	GAA850 FXN act	NR2E3 ag-1	T cell modulator	NR2E3 ag-2
Nc1ccccc1Nc1cc(-c2ccccc2)nn1-c1ccccc1	+	1	-8	207	8
CCCC(=O)NCC(c1cccs1)S(=O)(=O)c1ccc(Cl)cc1 (stereo not given)	+	1	-19	287	2
O=C(Cc1ccc([N+](=O)[O-])cc1)N1CCN(c2ccc([N+](=O)[O-])cc2)CC1	i	1	-10	201	-1
CCc1nc2c(OCC(=O)C(C)(C)C)cccn2c1N(C)C(=O)COc1ccccc1	i	2	14	·	·
CCc1ccc(C2=CC(c3cc(Br)ccc3F)n3ncnc3N2)cc1 (stereo not given)	+	-1	8	239	-3
CCOc1ccccc1CN1CCNC(=O)C1CC(=O)NCCCn1cccn1 (stereo not given)	i	0	-17	394	0
CC1(C(=O)Nc2ccc(F)cc2F)CCN1C(=O)CCC1CCCC1 (stereo not given)	i	0	7	·	·
O=C(c1ccc([N+](=O)[O-])s1)N1CCc2ccccc21	+	0	-14	95	-3
Cc1cc(Br)cn2c(Cc3ccsc3)c(-c3cccc(Br)c3)nc12	i	·	7	·	·
O=C1c2cccc([N+](=O)[O-])c2C(=O)N1CCO	+	0	-39	150	-1
O=C(CCc1nc2ccccc2c(=O)[nH]1)Nc1ccccc1N1CCCCC1	i	3	-18	·	·
COc1ccc(CCNC(=O)c2ccc(Cl)cc2)cc1	i	-1	-10	202	0
Cc1[nH]oc(=O)c1N=Nc1c(Cl)cccc1Cl	i	4	7	636	3
NNC(=O)c1cc2c(s1)CCCCCC2	+	-5	-26	258	-1
CCN(C(=O)CN1CCCCC1)c1c(N)n(Cc2ccccc2)c(=O)[nH]c1=O	i	3	1	445	5
C/C(=N/Nc1nc(-c2ccccc2F)nc2ccccc12)c1ccccc1O	+	-1	-17	98	-2
c1ccc2c(c1)oc1c(Nc3ccc4c(c3)OCO4)ncnc12	i	7	-119	172	3
COc1ccc(-c2sc3ccc(OC)cc3c2C#Cc2cncn2C)cc1	+	-2	-9	382	·
O=C1c2cccc3cc([N+](=O)[O-])cc(c23)C(=O)N1CCN1CCCC1	?	-6	-45	·	·
COc1ccc(OC)c(CN2CCN(C(=O)c3cccc(S(=O)(=O)N(C)c4ccccc4)c3)CC2)c1	i	-3	-12	·	·
CC(Sc1nnc(Nc2ccccc2)s1)C(=O)Nc1nc(-c2ccccc2)cs1 (stereo not given)	+	-2	-13	979	0
CS(=O)(=O)c1ccc(C(=O)OCc2nnc(-c3ccc(Cl)cc3)o2)cc1[N+](=O)[O-]	i	14*	-1	333	1
COC(=O)c1cc(NC(=O)c2ccccc2)c(=O)oc1C	i	0	8	142	1
CC1CCCN(CC(=O)Nc2ccc(S(=O)(=O)N3CCCC3)cc2)C1 (stereo not given)	+	1	-3	266	3
COc1ccc2c(C)cc(SCc3c(C)noc3C)nc2c1	+	1	-10	206	2
SMILES	Myeloid diff MLP	GAA850 FXN act	NR2E3 ag-1	T cell modulator	NR2E3 ag-2
C[C@@H]1Cc2[nH][nH]c(=O)c2[C@H](c2ccc(Cl)cc2)O1	i	·	-22	·	·
C[C@H]1CN([C@@H](C)CO)C(=O)CCCn2nncc2CO[C@H]1CN(C)S(=O)(=O)c1ccccc1	i	1	4	·	·
O=C(CC12CC3CC(CC(C3)C1)C2)NCCN1CCOCC1	i	2	-29	285	2
CC1CCC(NC(=O)CCS(=O)(=O)c2ccc3c(c2)CCN3C(=O)C2CC2)CC1 (stereo not given)	+	1	-14	534	1
COc1cc2c(cc1OC)C1(Nc3c-2c(C)nn3-c2ccccc2)C(=O)Nc2ccccc21 (stereo not given)	+	0	-9	281	5
O=C(NCCCN1CCCC1=O)c1cn(-c2ccccc2)nc1-c1ccccc1	i	2	-14	530	1
CS(=O)(=O)c1ccc(C(=O)OCC(=O)NC23CC4CC(CC(C4)C2)C3)cc1[N+](=O)[O-]	i	12*	-10	145	2
O=C(NCc1ccc(F)cc1)c1cccc2c1C(=O)c1ccc(N3CCC(Cc4ccccc4)CC3)cc1S2(=O)=O	+	-2	-24	652	·
CCCC(=O)N1CCC1(C)C(=O)Nc1cccc(F)c1 (stereo not given)	i	2	-7	·	·
Cc1ccc(S(C)=O)cc1-n1c(=O)n(Cc2ccccc2)c(=O)c2[nH]cnc21 (stereo not given)	+	1	-27	369	-3
Cc1ccc(NC2=CC(=O)CC(C)(C)C2)c(N)c1	+	4	-77	194	-2
C=C1[C@@H](OC(C)=O)C=C[C@@]2(C)C=CC(=O)[C@@](C)(OC(C)=O)[C@@H]2[C@@H](OC(C)=O)[C@]2(O)[C@@H](C)C(=O)O[C@H]2[C@H]1Cl	i	-2	-19	·	·
CC1CCN(c2ccc3c(c2)S(=O)(=O)c2cccc(C(=O)NCc4ccc(F)cc4)c2C3=O)CC1	i	-1	12	350	2
COc1cc(C=C2C(=O)c3ccccc3C2=O)cc(OC)c1	+	0	-16	211	-2
COCc1nnc(NC(=O)C2CC(=O)N(c3ccc(C)c(Cl)c3)C2)s1 (stereo not given)	i	0	-12	230	-5
N#C/C(=N\Nc1cccc(Cl)c1)C(=O)c1ccccc1	i	1	102*	214	5
COC(=O)Cc1ccc(NC(=S)NC2CC2)cc1	+	3	-9	489	1
Cc1cc(C)nc(NC(N)=NC2CCCCC2)n1	+	0	-9	569	0
CC1CN(C(C)C(=O)NNC(=O)c2ccc(F)cc2)CC(C)O1 (stereo not given)	+	1	-15	541	·
Cc1ccc(Nc2c(-c3ccco3)nc3ccccn23)cc1	i	6	-22	250	0
CN(Cc1ccccc1)c1nc2nonc2nc1N1CCCC(CN2CCCC2=O)C1 (stereo not given)	i	1	-27	116	1
COc1ccc(CN2C[C@@H](CO)O[C@@H](n3cnc4c(NC5CCC5)ncnc43)C2)cc1	i	1	-22	·	·

Screens (PubChem BioAssay)
